Laboratory results from ChEMBL document CHEMBL1671684, “In vitro resistance profile of the hepatitis C virus NS3/4A protease inhibitor TMC435” (Antimicrob Agents Chemother, 2010).

test system: Hepatitis C virus; test: Antiviral activity against Hepatitis C virus subtype 1b expressing WT NS3 infected in HuH7 cells after 48 hrs by luciferase reporter assay; assay type: functional, organism-based, Hepacivirus hominis; settings: genotype 1b, Huh-7, 48 h
How it was run: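 Huh7-lunet cells were electroporated with 10 μg wild-type genotype 1b subgenomic replicon RNA (clone ET; luciferase reporter; E1202G, T1280I, K1846T). They were seeded at 4,000 cells/well over a nine-point compound dilution series. After 48 h at 37°C, 5% CO2, luciferase reagent was added 1:1, followed by 10–20 min in the dark and a luminescence read. EC50 is the median of individual-experiment EC50s.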

| Structure (SMILES) | EC50 [µM] |
| --- | --- |
| CC(C)(C)NC(=O)N[C@H](C(=O)N1C[C@H]2[C@@H]([C@H]1C(=O)NC(CC1CCC1)C(=O)C(N)=O)C2(C)C)C(C)(C)C (stereo not given in full) [BOCEPREVIR] | 0.148 |

test system: Hepatitis C virus; test: Antiviral activity against Hepatitis C virus subtype 1b expressing NS3 V36M mutant infected in HuH7 cells after 48 hrs by luciferase reporter assay; assay type: functional, organism-based, Hepacivirus hominis; settings: genotype 1b, Huh-7, 48 h
How it was run: (§1)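 Genotype 1b con1 subgenomic bicistronic replicon (clone ET) with luciferase reporter and adaptive mutations E1202G, T1280I, K1846T, carrying site-directed NS3 single or double mutations. 10 μg wild-type or mutant replicon RNA electroporated into Huh7-lunet cells, seeded 4,000 cells/well over a nine-point inhibitor dilution series, 48 h at 37°C, 5% CO2, then luminescence read. EC50 taken as median of individual experiments; fold change relative to parental replicon EC50.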

| Structure (SMILES) | EC50 [µM] |
| --- | --- |
| CC(C)(C)NC(=O)N[C@H](C(=O)N1C[C@H]2[C@@H]([C@H]1C(=O)NC(CC1CCC1)C(=O)C(N)=O)C2(C)C)C(C)(C)C (stereo not given in full) [BOCEPREVIR] | 0.217 |

test system: Hepatitis C virus; test: Antiviral activity against Hepatitis C virus subtype 1b expressing NS3 V36A mutant infected in HuH7 cells after 48 hrs by luciferase reporter assay; assay type: functional, organism-based, Hepacivirus hominis; settings: genotype 1b, Huh-7, 48 h; how it was run: as §1

| Structure (SMILES) | EC50 [µM] |
| --- | --- |
| CC(C)(C)NC(=O)N[C@H](C(=O)N1C[C@H]2[C@@H]([C@H]1C(=O)NC(CC1CCC1)C(=O)C(N)=O)C2(C)C)C(C)(C)C (stereo not given in full) [BOCEPREVIR] | 1.45 |

test system: Hepatitis C virus; test: Antiviral activity against Hepatitis C virus subtype 1b expressing NS3 F43I mutant infected in HuH7 cells after 48 hrs by luciferase reporter assay; assay type: functional, organism-based, Hepacivirus hominis; settings: genotype 1b, Huh-7, 48 h; how it was run: as §1

| Structure (SMILES) | EC50 [µM] |
| --- | --- |
| CC(C)(C)NC(=O)N[C@H](C(=O)N1C[C@H]2[C@@H]([C@H]1C(=O)NC(CC1CCC1)C(=O)C(N)=O)C2(C)C)C(C)(C)C (stereo not given in full) [BOCEPREVIR] | 0.242 |

test system: Hepatitis C virus; test: Antiviral activity against Hepatitis C virus subtype 1b expressing NS3 F43V mutant infected in HuH7 cells after 48 hrs by luciferase reporter assay; assay type: functional, organism-based, Hepacivirus hominis; settings: genotype 1b, Huh-7, 48 h; how it was run: as §1

| Structure (SMILES) | EC50 [µM] |
| --- | --- |
| CC(C)(C)NC(=O)N[C@H](C(=O)N1C[C@H]2[C@@H]([C@H]1C(=O)NC(CC1CCC1)C(=O)C(N)=O)C2(C)C)C(C)(C)C (stereo not given in full) [BOCEPREVIR] | 0.527 |

test system: Hepatitis C virus; test: Antiviral activity against Hepatitis C virus subtype 1b expressing NS3 Q80K mutant infected in HuH7 cells after 48 hrs by luciferase reporter assay; assay type: functional, organism-based, Hepacivirus hominis; settings: genotype 1b, Huh-7, 48 h; how it was run: as §1

| Structure (SMILES) | EC50 [µM] |
| --- | --- |
| CC(C)(C)NC(=O)N[C@H](C(=O)N1C[C@H]2[C@@H]([C@H]1C(=O)NC(CC1CCC1)C(=O)C(N)=O)C2(C)C)C(C)(C)C (stereo not given in full) [BOCEPREVIR] | 0.094 |

test system: Hepatitis C virus; test: Antiviral activity against Hepatitis C virus subtype 1b expressing NS3 R109K mutant infected in HuH7 cells after 48 hrs by luciferase reporter assay; assay type: functional, organism-based, Hepacivirus hominis; settings: genotype 1b, Huh-7, 48 h; how it was run: as §1

| Structure (SMILES) | EC50 [µM] |
| --- | --- |
| CC(C)(C)NC(=O)N[C@H](C(=O)N1C[C@H]2[C@@H]([C@H]1C(=O)NC(CC1CCC1)C(=O)C(N)=O)C2(C)C)C(C)(C)C (stereo not given in full) [BOCEPREVIR] | 0.033 |

test system: Hepatitis C virus; test: Antiviral activity against Hepatitis C virus subtype 1b expressing NS3 R155M mutant infected in HuH7 cells after 48 hrs by luciferase reporter assay; assay type: functional, organism-based, Hepacivirus hominis; settings: genotype 1b, Huh-7, 48 h; how it was run: as §1

| Structure (SMILES) | EC50 [µM] |
| --- | --- |
| CC(C)(C)NC(=O)N[C@H](C(=O)N1C[C@H]2[C@@H]([C@H]1C(=O)NC(CC1CCC1)C(=O)C(N)=O)C2(C)C)C(C)(C)C (stereo not given in full) [BOCEPREVIR] | 0.792 |

test system: Hepatitis C virus; test: Antiviral activity against Hepatitis C virus subtype 1b expressing NS3 R155K mutant infected in HuH7 cells after 48 hrs by luciferase reporter assay; assay type: functional, organism-based, Hepacivirus hominis; settings: genotype 1b, Huh-7, 48 h; how it was run: as §1

| Structure (SMILES) | EC50 [µM] |
| --- | --- |
| CC(C)(C)NC(=O)N[C@H](C(=O)N1C[C@H]2[C@@H]([C@H]1C(=O)NC(CC1CCC1)C(=O)C(N)=O)C2(C)C)C(C)(C)C (stereo not given in full) [BOCEPREVIR] | 0.743 |

test system: Hepatitis C virus; test: Antiviral activity against Hepatitis C virus subtype 1b expressing NS3 A156S mutant infected in HuH7 cells after 48 hrs by luciferase reporter assay; assay type: functional, organism-based, Hepacivirus hominis; settings: genotype 1b, Huh-7, 48 h; how it was run: as §1

| Structure (SMILES) | EC50 [µM] |
| --- | --- |
| CC(C)(C)NC(=O)N[C@H](C(=O)N1C[C@H]2[C@@H]([C@H]1C(=O)NC(CC1CCC1)C(=O)C(N)=O)C2(C)C)C(C)(C)C (stereo not given in full) [BOCEPREVIR] | 0.525 |

test system: Hepatitis C virus; test: Antiviral activity against Hepatitis C virus subtype 1b expressing NS3 A156G mutant infected in HuH7 cells after 48 hrs by luciferase reporter assay; assay type: functional, organism-based, Hepacivirus hominis; settings: genotype 1b, Huh-7, 48 h; how it was run: as §1

| Structure (SMILES) | EC50 [µM] |
| --- | --- |
| CC(C)(C)NC(=O)N[C@H](C(=O)N1C[C@H]2[C@@H]([C@H]1C(=O)NC(CC1CCC1)C(=O)C(N)=O)C2(C)C)C(C)(C)C (stereo not given in full) [BOCEPREVIR] | 0.065 |

test system: Hepatitis C virus; test: Antiviral activity against Hepatitis C virus subtype 1b expressing NS3 A156T mutant infected in HuH7 cells after 48 hrs by luciferase reporter assay; assay type: functional, organism-based, Hepacivirus hominis; settings: genotype 1b, Huh-7, 48 h; how it was run: as §1

| Structure (SMILES) | EC50 [µM] |
| --- | --- |
| CC(C)(C)NC(=O)N[C@H](C(=O)N1C[C@H]2[C@@H]([C@H]1C(=O)NC(CC1CCC1)C(=O)C(N)=O)C2(C)C)C(C)(C)C (stereo not given in full) [BOCEPREVIR] | 7.23 |

test system: Hepatitis C virus; test: Antiviral activity against Hepatitis C virus subtype 1b expressing NS3 D168G mutant infected in HuH7 cells after 48 hrs by luciferase reporter assay; assay type: functional, organism-based, Hepacivirus hominis; settings: genotype 1b, Huh-7, 48 h; how it was run: as §1

| Structure (SMILES) | EC50 [µM] |
| --- | --- |
| CC(C)(C)NC(=O)N[C@H](C(=O)N1C[C@H]2[C@@H]([C@H]1C(=O)NC(CC1CCC1)C(=O)C(N)=O)C2(C)C)C(C)(C)C (stereo not given in full) [BOCEPREVIR] | 0.063 |

test system: Hepatitis C virus; test: Antiviral activity against Hepatitis C virus subtype 1b expressing NS3 D168T mutant infected in HuH7 cells after 48 hrs by luciferase reporter assay; assay type: functional, organism-based, Hepacivirus hominis; settings: genotype 1b, Huh-7, 48 h; how it was run: as §1

| Structure (SMILES) | EC50 [µM] |
| --- | --- |
| CC(C)(C)NC(=O)N[C@H](C(=O)N1C[C@H]2[C@@H]([C@H]1C(=O)NC(CC1CCC1)C(=O)C(N)=O)C2(C)C)C(C)(C)C (stereo not given in full) [BOCEPREVIR] | 0.299 |

test system: Hepatitis C virus; test: Antiviral activity against Hepatitis C virus subtype 1b expressing NS3 D168V mutant infected in HuH7 cells after 48 hrs by luciferase reporter assay; assay type: functional, organism-based, Hepacivirus hominis; settings: genotype 1b, Huh-7, 48 h; how it was run: as §1

| Structure (SMILES) | EC50 [µM] |
| --- | --- |
| CC(C)(C)NC(=O)N[C@H](C(=O)N1C[C@H]2[C@@H]([C@H]1C(=O)NC(CC1CCC1)C(=O)C(N)=O)C2(C)C)C(C)(C)C (stereo not given in full) [BOCEPREVIR] | 0.083 |
